Data as given in ChEMBL document CHEMBL3627661, “Synthesis and biological evaluation of di-aryl urea derivatives as c-Kit inhibitors” (Bioorg Med Chem, 2015).

Tests used:
[1] = biological target: Epidermal growth factor receptor (Homo sapiens, UniProt P00533); experiment: Inhibition of human EGFR after 1 hr using [gamma-32P]ATP
[2] = biological target: Platelet-derived growth factor receptor beta (Homo sapiens, UniProt P09619); experiment: Inhibition of PDGFR-beta (unknown origin) by radiometric protein kinase assay
Sequence of Platelet-derived growth factor receptor beta (P09619 whole entry): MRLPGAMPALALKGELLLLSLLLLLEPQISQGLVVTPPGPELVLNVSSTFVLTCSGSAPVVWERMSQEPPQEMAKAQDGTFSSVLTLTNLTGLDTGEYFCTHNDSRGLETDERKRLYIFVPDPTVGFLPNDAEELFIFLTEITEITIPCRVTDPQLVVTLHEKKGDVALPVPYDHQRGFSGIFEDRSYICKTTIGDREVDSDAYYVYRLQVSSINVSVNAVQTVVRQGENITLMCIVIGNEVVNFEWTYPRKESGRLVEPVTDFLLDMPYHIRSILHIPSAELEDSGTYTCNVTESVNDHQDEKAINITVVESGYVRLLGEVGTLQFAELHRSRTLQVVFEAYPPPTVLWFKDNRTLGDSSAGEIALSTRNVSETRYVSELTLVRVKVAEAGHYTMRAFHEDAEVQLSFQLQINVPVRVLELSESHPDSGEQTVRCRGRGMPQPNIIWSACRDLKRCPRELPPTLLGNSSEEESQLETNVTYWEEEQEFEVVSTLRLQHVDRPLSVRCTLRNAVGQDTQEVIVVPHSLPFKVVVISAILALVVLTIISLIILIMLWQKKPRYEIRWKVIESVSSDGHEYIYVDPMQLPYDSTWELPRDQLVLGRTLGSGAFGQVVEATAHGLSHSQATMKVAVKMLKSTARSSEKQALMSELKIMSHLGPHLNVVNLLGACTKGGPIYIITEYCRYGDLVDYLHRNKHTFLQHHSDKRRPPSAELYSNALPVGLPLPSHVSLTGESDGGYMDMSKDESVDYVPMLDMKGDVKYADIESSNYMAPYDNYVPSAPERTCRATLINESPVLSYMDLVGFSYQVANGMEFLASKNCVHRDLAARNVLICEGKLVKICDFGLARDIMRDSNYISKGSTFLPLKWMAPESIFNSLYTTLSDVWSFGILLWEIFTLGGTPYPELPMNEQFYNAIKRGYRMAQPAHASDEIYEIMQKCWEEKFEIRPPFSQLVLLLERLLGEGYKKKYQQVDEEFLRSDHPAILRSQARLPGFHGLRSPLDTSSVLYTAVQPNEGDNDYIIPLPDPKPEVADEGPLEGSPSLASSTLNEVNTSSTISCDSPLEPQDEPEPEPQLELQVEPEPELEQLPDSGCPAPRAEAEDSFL

[3] = biological target: Proto-oncogene tyrosine-protein kinase Src (Homo sapiens, UniProt P12931); experiment: Inhibition of Src (unknown origin) by radiometric protein kinase assay
Sequence of Proto-oncogene tyrosine-protein kinase Src (P12931 2-536 limits assumed): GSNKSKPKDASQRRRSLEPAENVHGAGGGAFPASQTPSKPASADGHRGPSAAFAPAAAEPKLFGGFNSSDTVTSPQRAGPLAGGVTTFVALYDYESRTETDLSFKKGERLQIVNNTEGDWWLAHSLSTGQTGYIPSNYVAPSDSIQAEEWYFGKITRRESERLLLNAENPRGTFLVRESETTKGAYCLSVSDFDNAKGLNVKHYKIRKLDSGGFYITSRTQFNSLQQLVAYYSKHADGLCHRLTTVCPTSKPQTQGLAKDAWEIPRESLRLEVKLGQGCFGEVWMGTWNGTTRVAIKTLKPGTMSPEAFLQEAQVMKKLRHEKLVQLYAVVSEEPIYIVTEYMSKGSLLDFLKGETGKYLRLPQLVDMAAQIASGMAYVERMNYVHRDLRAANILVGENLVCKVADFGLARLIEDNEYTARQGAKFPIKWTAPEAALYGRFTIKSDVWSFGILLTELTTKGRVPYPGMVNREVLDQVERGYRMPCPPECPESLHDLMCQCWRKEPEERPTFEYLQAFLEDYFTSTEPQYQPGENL

[4] = biological target: Hepatocyte growth factor receptor (Homo sapiens, UniProt P08581); experiment: Inhibition of c-MET (unknown origin) by radiometric protein kinase assay
[5] = biological target: Vascular endothelial growth factor receptor 3 (Homo sapiens, UniProt P35916); experiment: Inhibition of VEGFR3 (unknown origin) by radiometric protein kinase assay
Sequence of Vascular endothelial growth factor receptor 3 (P35916 whole entry): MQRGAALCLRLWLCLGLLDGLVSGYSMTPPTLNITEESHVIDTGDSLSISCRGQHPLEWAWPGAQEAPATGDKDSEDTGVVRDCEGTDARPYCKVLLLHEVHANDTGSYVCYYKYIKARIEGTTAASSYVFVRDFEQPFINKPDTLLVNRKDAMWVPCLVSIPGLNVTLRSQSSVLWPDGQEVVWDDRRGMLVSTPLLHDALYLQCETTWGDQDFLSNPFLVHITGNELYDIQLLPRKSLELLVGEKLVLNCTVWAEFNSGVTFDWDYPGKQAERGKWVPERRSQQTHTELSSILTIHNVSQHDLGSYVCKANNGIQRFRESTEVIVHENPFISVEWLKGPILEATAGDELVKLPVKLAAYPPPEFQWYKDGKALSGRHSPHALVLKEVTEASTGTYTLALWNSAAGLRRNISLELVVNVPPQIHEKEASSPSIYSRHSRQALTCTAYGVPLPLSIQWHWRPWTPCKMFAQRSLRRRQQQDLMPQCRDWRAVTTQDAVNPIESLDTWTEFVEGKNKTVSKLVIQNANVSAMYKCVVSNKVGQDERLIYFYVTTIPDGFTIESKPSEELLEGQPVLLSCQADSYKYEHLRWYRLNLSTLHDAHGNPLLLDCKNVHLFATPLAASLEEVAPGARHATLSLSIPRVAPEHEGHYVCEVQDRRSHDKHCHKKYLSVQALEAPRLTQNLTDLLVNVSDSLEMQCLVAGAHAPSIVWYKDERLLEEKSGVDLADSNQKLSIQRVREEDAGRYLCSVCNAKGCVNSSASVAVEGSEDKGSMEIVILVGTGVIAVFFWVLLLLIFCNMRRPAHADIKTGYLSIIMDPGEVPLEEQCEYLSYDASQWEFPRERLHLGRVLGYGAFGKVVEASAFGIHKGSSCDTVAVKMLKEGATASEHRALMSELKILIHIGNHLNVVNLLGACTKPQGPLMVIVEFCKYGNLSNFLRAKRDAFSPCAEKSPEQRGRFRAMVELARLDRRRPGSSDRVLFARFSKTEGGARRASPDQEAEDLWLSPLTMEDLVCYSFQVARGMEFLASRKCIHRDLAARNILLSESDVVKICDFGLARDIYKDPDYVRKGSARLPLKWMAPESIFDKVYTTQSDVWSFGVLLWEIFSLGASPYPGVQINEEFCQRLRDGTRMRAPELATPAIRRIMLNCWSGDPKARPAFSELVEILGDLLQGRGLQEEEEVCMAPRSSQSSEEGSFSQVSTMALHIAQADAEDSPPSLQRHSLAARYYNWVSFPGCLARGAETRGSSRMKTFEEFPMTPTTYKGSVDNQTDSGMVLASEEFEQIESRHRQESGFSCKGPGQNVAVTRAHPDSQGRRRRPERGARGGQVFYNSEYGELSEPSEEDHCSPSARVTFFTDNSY

[6] = biological target: Mast/stem cell growth factor receptor Kit (Homo sapiens, UniProt P10721); experiment: Inhibition of c-Kit (unknown origin) by radiometric protein kinase assay
Sequence of Mast/stem cell growth factor receptor Kit (P10721 whole entry): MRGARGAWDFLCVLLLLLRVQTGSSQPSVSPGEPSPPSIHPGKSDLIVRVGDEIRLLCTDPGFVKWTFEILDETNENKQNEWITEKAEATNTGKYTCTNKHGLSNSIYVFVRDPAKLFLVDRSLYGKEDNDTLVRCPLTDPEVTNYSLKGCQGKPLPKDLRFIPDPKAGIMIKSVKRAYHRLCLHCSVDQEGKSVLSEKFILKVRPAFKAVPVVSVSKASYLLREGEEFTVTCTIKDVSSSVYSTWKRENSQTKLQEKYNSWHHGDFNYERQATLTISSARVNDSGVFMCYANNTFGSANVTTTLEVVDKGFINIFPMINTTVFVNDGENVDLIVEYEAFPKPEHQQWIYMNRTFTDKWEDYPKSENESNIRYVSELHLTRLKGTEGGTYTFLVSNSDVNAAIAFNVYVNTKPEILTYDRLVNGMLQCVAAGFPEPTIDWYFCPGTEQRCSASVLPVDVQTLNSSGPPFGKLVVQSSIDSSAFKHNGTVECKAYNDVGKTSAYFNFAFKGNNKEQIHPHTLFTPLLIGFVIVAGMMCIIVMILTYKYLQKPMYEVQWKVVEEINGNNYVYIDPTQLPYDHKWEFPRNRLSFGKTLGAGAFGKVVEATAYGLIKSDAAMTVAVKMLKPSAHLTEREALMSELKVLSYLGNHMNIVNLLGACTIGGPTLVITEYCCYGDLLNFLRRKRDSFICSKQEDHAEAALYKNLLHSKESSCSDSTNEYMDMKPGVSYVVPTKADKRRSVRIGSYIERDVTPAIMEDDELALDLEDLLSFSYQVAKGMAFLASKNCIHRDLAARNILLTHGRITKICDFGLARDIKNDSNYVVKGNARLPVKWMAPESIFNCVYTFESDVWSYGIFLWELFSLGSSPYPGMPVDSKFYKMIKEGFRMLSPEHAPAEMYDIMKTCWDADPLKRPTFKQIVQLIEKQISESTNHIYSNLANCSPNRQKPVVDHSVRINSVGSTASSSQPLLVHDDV

[7] = biological target: Vascular endothelial growth factor receptor 1 (Homo sapiens, UniProt P17948); experiment: Inhibition of VEGFR1 (unknown origin) by radiometric protein kinase assay
[8] = biological target: RAF proto-oncogene serine/threonine-protein kinase (Homo sapiens, UniProt P04049); experiment: Inhibition of Raf (unknown origin) by radiometric protein kinase assay
Sequence of RAF proto-oncogene serine/threonine-protein kinase (P04049 whole entry): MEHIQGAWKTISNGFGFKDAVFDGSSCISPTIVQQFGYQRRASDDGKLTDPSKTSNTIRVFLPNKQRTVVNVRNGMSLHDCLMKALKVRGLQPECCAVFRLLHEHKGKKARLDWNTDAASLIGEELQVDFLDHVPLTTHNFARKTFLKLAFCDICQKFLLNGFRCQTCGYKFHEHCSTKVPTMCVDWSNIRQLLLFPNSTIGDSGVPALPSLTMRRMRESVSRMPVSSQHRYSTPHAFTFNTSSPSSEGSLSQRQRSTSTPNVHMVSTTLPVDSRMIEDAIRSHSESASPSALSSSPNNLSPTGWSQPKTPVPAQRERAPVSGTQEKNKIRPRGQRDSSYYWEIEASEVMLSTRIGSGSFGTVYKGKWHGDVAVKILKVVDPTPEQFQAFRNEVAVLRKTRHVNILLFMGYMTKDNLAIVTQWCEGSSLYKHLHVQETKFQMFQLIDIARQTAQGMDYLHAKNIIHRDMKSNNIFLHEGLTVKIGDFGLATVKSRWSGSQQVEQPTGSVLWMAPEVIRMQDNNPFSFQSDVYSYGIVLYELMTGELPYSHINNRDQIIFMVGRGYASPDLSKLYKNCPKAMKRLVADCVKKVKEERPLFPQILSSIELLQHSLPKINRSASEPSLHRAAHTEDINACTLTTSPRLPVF

[9] = biological target: Vascular endothelial growth factor receptor 2 (Homo sapiens, UniProt P35968); experiment: Inhibition of human recombinant VEGFR-2 after 1 hr using [gamma-32P]ATP
Procedure, shortened: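 Recombinant human VEGFR-2 (10 ng) was incubated for 1 h at 28 °C with varying compound concentrations. Kinase buffer: Tris 50 mM pH 7.5, BSA, MnCl2 1.5 mM, MgCl2 10 mM, DTT 2.5 mM, Na3VO4, β-glycerophosphate 5 mM. Substrate was poly(Glu4/Tyr), with ATP plus [γ-32P]ATP; final DMSO was 0.1%. The reaction was stopped with 100% TCA, wells were washed with 10% TCA, and each well was counted for 1 min.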

Row | Structure (SMILES) | IC50 [1] | IC50 [2] | IC50 [3] | IC50 [4] | IC50 [5] | IC50 [6] | IC50 [7] | IC50 [8] | IC50 [9]
1 | Fc1ccc(Nc2ncnc3ccccc23)cc1Cl | 30 nM |  |  |  |  |  |  |  | 
2 | COc1cc2ncnc(Oc3ccc(NC(=O)Nc4cccc(Br)c4)cc3)c2cc1OC |  | 5 nM | 5470 nM | 2310 nM | 9 nM | 16 nM | 46 nM | 930 nM | 
3 | Fc1ccc(Nc2ncnc3sccc23)cc1Cl | 2980 nM |  |  |  |  |  |  |  | 
4 | Fc1ccc(Nc2ncnc3sc4c(c23)CCCC4)cc1Cl | 1330 nM |  |  |  |  |  |  |  | > 10000 nM
5 | CCOC(=O)Nc1ccc(Nc2ncnc3ccccc23)cc1C | > 10000 nM |  |  |  |  |  |  |  | 
6 | CCOC(=O)Nc1ccc(Nc2ncnc3sc4c(c23)CCCC4)cc1C | > 10000 nM |  |  |  |  |  |  |  | > 10000 nM
7 | COc1cc2ncnc(Nc3ccc(NC(=O)Nc4cccc(Br)c4)cc3)c2cc1OC | 7710 nM |  |  |  |  | 3 nM |  |  | 12 nM
8 | O=C(Nc1ccc(Nc2ncnc3ccccc23)cc1)Nc1cccc(Br)c1 | > 10000 nM | 850 nM | > 10000 nM | > 10000 nM | 47 nM | 1 nM | 5750 nM | > 10000 nM | 91 nM
9 | O=C(Nc1ccc(Nc2ncnc3sccc23)cc1)Nc1cccc(Br)c1 | > 10000 nM | 2120 nM | > 10000 nM | > 10000 nM | 1980 nM | 1 nM | > 10000 nM | 4020 nM | 
10 | O=C(Nc1ccc(Nc2ncnc3sc4c(c23)CCCC4)cc1)Nc1cccc(Br)c1 | 3950 nM | 2820 nM | 7640 nM | > 10000 nM | 420 nM | 6 nM | 7150 nM | > 10000 nM | 310 nM
11 | Fc1ccc(Oc2ncnc3ccccc23)cc1Cl | 590 nM |  |  |  |  |  |  |  | 
12 | Fc1ccc(Oc2ncnc3sc4c(c23)CCCC4)cc1Cl | > 10000 nM |  |  |  |  |  |  |  | 3500 nM
13 | CCOC(=O)Nc1ccc(Oc2ncnc3cc(OC)c(OC)cc23)cc1C | > 10000 nM |  |  |  |  |  |  |  | 
14 | CCOC(=O)Nc1ccc(Oc2ncnc3ccccc23)cc1C | > 10000 nM |  |  |  |  |  |  |  | 710 nM
15 | CCOC(=O)Nc1ccc(Oc2ncnc3sccc23)cc1C | > 10000 nM |  |  |  |  |  |  |  | 
16 | COc1cc2ncnc(Oc3ccc(NC(=O)Nc4cccc(Br)c4)c(Cl)c3)c2cc1OC | > 10000 nM |  |  |  |  |  |  |  | 
17 | O=C(Nc1ccc(Oc2ncnc3ccccc23)cc1)Nc1cccc(Br)c1 | > 10000 nM | 320 nM | > 10000 nM | > 10000 nM | 7 nM | 14 nM | 650 nM | 6220 nM | 8 nM
18 | O=C(Nc1ccc(Oc2ncnc3sccc23)cc1)Nc1cccc(Br)c1 | > 10000 nM | 570 nM | > 10000 nM | > 10000 nM | 6 nM | 11 nM | 1080 nM | > 10000 nM | 18 nM
19 | Cc1cc(Oc2ncnc3sccc23)ccc1NC(=O)Nc1cccc(Br)c1 | > 10000 nM |  |  |  |  |  |  |  | 
20 | O=C(Nc1cccc(Br)c1)Nc1ccc(Oc2ncnc3sccc23)cc1Cl | > 10000 nM |  |  |  |  |  |  |  | 
21 | O=C(Nc1ccc(Oc2ncnc3sc4c(c23)CCCC4)cc1)Nc1cccc(Br)c1 | > 10000 nM | 2300 nM | 8460 nM | > 10000 nM | 1020 nM | 17 nM | 1700 nM | 5840 nM | 11 nM
22 | Cc1cc(Oc2ncnc3sc4c(c23)CCCC4)ccc1NC(=O)Nc1cccc(Br)c1 | 3290 nM |  |  |  |  |  |  |  | 34 nM
23 | O=C(Nc1cccc(Br)c1)Nc1ccc(Oc2ncnc3sc4c(c23)CCCC4)cc1Cl | 1260 nM |  |  |  |  |  |  |  | 15 nM
